We go through 4 molecules from paper PMC4804703 (ACS chemical neuroscience, 2015).

The test system of one test is rat CB1R (rCB1R). To be noted: cited from earlier work; for selectivity vs CB2R: rCB1R vs CB2R.
The next test concerns recombinant hCB1R. To be noted: cited from earlier work.
In the next test the target is hCB1R (Homo sapiens, UniProt P21554). In words: Cellular cAMP assay, forskolin-stimulated, Flp-In-293 cells. It counts as cell-based. To be noted: for potency relative to AEA, inhibition of forskolin-stimulated cAMP production: greater than the potency reported for AEA in this assay.
The target in test [1] is CB1R in mouse hippocampus (Mus musculus, UniProt P47746). Nature of the test: [^35S]GTPγS binding, mouse hippocampus membranes. Conditions: for EC50: read-out: EC50, stimulation of [^35S]GTPγS binding, n = 3–4. The test is classed as biochemical.
In test [2] the target is T1, hCB1R C4.47(238)S (Homo sapiens, UniProt P21554, C238S). Nature of the test: Covalent labeling assay. To be noted: C4.47(238)S mutant. The test is classed as binding. The gist of the method: (§1)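 Flp-In-293 membranes stably expressing the Cys→Ser hCB1R mutant, at 0.8 mg/mL in TME-0.1% BSA, were preincubated with 20 nM test compound (controls without) at 30 °C for 1 h. Unbound probe was removed by 27 000g spins, TME-1% BSA washes (one 20 min at 30 °C) and TME washes.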

Test [3] concerns Flp-In cells that were not transfected with CB1Rs. Nature of the test: Cellular cAMP assay, non-transfected control cells. It counts as cell-based. To be noted: routine control; data not shown.
Test [4] addresses hemagglutinin (HA)-tagged rCB1R (Rattus norvegicus, UniProt P20272). In words: CB1R internalization, HEK293 cells. Conditions: 30 min at 37 °C; best-fit sigmoidal curve. The test is classed as cell-based.
Test [5] concerns the target T2, hCB1R C7.42(386)S (Homo sapiens, UniProt P21554, C386S). Nature of the test: Covalent labeling assay. Conditions: C7.42(386)S mutant; 20 nM AM3677. The test is classed as binding. In outline:
as §1

The target of test [6] is T3, hCB1R C7.38(382)S (Homo sapiens, UniProt P21554, C382S). In words: Covalent labeling assay. To be noted: C7.38(382)S mutant; 20 nM AM3677. The test is classed as binding. In outline: as §1
The target in test [7] is T4, hCB1R C6.47(355)S (Homo sapiens, UniProt P21554, C355S). Nature of the test: Covalent labeling assay. Conditions: C6.47(355)S mutant; AM3677 10-fold apparent Ki. The test is classed as binding. In outline: as §1
For test [8], the target named is T1, hCB1R C4.47(238)S. Nature of the test: Competition binding with [^3H]CP55,940, Flp-In-293 membranes. Conditions: read-out: apparent Ki (95% CI); C4.47(238)S mutant; [^3H]CP55,940 0.75 nM.
A short description of test [9]: Binding to membranes from nontransfected cells. To be noted: membranes from nontransfected Flp-In-293 cells; data not shown. The gist of the method:
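Membranes from non-transfected Flp-In-293 cells were prepared by cavitation and ultracentrifugation and resuspended in TME (25 mM Tris-HCl, 5 mM MgCl₂, 1 mM EDTA, pH 7.4). […] Filters were washed in ice-cold buffer and counted by scintillation.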

For test [10], the target named is T2, hCB1R C7.42(386)S. In words: Competition binding with [^3H]CP55,940, Flp-In-293 membranes. Conditions: read-out: apparent Ki (95% CI); C7.42(386)S mutant; [^3H]CP55,940 0.75 nM.
In test [11] the target is T5, hCB1R C1.55(139)S (Homo sapiens, UniProt P21554, C139S). The test is described as above. To be noted: read-out: apparent Ki (95% CI); C1.55(139)S mutant; [^3H]CP55,940 0.75 nM.
In test [12] the target is T3, hCB1R C7.38(382)S. The test is described as above. To be noted: read-out: apparent Ki (95% CI); C7.38(382)S mutant; [^3H]CP55,940 0.75 nM.
Test [13] deals with T4, hCB1R C6.47(355)S. The test is described as above. To be noted: read-out: apparent Ki (95% CI); C6.47(355)S mutant; [^3H]CP55,940 0.75 nM.
In test [14] the target is T5, hCB1R C1.55(139)S. In words: Covalent labeling assay. It counts as binding. Conditions: C1.55(139)S mutant; 20 nM AM3677. In outline:
as §1

Test [15] deals with WT and Cys mutant hCB1R variants. Nature of the test: Saturation binding of [^3H]CP55,940, Flp-In-293 membranes. Set-up: species or system human. Conditions: average across all six hCB1R variants; mean ± SEM, n = 6.

“Also recorded” adds a separate entry of the source. Like-named read-outs stand apart in the source and are kept apart here.

T4 sequence (P21554 whole entry C355S): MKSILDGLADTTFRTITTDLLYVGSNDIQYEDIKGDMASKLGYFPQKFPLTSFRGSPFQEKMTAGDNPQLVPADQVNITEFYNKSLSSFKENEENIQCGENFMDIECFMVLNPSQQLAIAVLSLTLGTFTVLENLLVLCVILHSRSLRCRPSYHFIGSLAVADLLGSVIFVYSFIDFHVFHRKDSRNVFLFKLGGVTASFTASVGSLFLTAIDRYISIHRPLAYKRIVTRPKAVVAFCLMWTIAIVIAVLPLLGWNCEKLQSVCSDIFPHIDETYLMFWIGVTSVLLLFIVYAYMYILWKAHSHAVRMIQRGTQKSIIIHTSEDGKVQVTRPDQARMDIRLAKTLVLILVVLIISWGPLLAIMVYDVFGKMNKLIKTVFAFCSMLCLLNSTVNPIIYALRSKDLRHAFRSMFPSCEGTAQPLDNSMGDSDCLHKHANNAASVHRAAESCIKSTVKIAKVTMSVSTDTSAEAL
hCB1R, sequence (P21554 whole entry): as the sequence (P21554 whole entry C355S) above, with S355C counted along it
T1 sequence (P21554 whole entry C238S): as the sequence (P21554 whole entry C355S) above, with C238S, S355C counted along it
CB1R in mouse hippocampus, sequence (P47746 whole entry): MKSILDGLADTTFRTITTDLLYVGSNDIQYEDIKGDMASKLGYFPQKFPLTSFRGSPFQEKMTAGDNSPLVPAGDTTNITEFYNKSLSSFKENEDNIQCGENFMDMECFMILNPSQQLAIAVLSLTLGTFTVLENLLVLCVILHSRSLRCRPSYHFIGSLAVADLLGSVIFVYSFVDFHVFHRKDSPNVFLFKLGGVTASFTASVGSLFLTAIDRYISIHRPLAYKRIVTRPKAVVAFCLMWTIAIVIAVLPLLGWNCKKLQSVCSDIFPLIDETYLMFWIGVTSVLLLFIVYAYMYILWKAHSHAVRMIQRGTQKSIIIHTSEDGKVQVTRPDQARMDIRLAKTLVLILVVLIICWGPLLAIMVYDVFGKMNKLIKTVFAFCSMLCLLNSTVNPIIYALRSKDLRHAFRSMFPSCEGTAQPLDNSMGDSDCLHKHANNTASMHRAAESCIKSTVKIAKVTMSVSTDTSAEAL
T3 sequence (P21554 whole entry C382S): as the sequence (P21554 whole entry C355S) above, with S355C, C382S counted along it
T5 sequence (P21554 whole entry C139S): as the sequence (P21554 whole entry C355S) above, with C139S, S355C counted along it
T2 sequence (P21554 whole entry C386S): as the sequence (P21554 whole entry C355S) above, with S355C, C386S counted along it
hemagglutinin (HA)-tagged rCB1R, sequence (P20272 whole entry): as the sequence (P47746 whole entry) above, with D95E counted along it

`CCCCC/C=C\C/C=C\C/C=C\C/C=C\CCCC(=O)NC1CC1` [ACPA, (5Z,8Z,11Z,14Z)-eicosa-5,8,11,14-tetraenoic acid cyclopropylamide]: the “selectivity vs CB2R” value in the test on rat CB1R (rCB1R) was 60 to 300 fold. At rat CB1R (rCB1R) (read-out: apparent Ki, rCB1R, [^3H]CP55,940 as competitive radioligand), the Ki is 2.2 to 2.7 nM. In the test with recombinant hCB1R, the agonist type result is given as “full agonist”. Moreover, the “potency relative to AEA, inhibition of forskolin-stimulated cAMP production” value on hCB1R is recorded as ~ 200 fold.

`CCCCC/C=C\C/C=C\C/C=C\C/C=C\CCCC(=O)NCCO` [AEA, arachidonoylethanolamide, reference compound]: the Emax in test [1] (read-out: maximum response, [^35S]GTPγS binding) worked out at 34 ± 1.5%. The Ki on rat CB1R (rCB1R) (rCB1R) was 61 nM.

As to `O=C(CCC/C=C\C/C=C\C/C=C\C/C=C\CCCCCN=C=S)NC1CC1` [AM3677, 20-isothiocyanato-eciosa-5,8,11,14-tetraenoic acid cyclopropylamide], the “degree of irreversible labeling” value at hCB1R C4.47(238)S [2] (20 nM AM3677), at hCB1R C7.42(386)S [5], at hCB1R C7.38(382)S [6] and at hCB1R C1.55(139)S [14] was “comparable to that displayed by WT hCB1R” each time. At hCB1R C4.47(238)S [2] (AM3677 at 10-fold its apparent Ki), the “reduction of [^3H]CP55,940 specific binding (Bmax)” value is recorded as “at least 43%”. The “effect on cAMP in non-transfected cells” value in test [3] is recorded as “had no effect”. For the same molecule, in test [4], the maximum internalization is recorded as ~ 42%. Also, in test [1] (more potent than AEA), the “potency relative to AEA, [^35S]GTPγS binding” value was roughly 100 fold. Also, the “potency relative to CP55,940, [^35S]GTPγS binding” value in test [1] (more potent than CP55,940) is recorded as ~ 23 fold. For the same molecule, the EC50 in [1] (mean ± SEM) is 50 ± 20 nM. Moreover, the “maximum response, [^35S]GTPγS binding” value in test [1] (relative to CP55,940 (maximum = response to 10 μM CP55,940), mean ± SEM, n = 3) is 32 ± 2.1%. Further, the “selectivity vs CB2R” value in the test with rat CB1R (rCB1R) is given as ~ 40 fold. The manner of binding entry in the test on rat CB1R (rCB1R) (rCB1R) was “irreversible”. The “effect of AM3677 preincubation on Bmax for [^3H]CP55,940 (irreversible binding)” value at hCB1R C6.47(355)S [7] is given as “unaffected; also recorded: did not affect”. The Ki amounted to 2.4 nM on hCB1R C4.47(238)S [8]; 1.6 nM on hCB1R C7.42(386)S [10]; 2.3 nM on hCB1R C1.55(139)S [11]; 1.9 nM at hCB1R C7.38(382)S [12]; 2.2 nM at hCB1R C6.47(355)S [13]. For the same molecule, the specific binding result in test [9] was “No specific”. The “maximal efficacy, inhibition of forskolin-activated cAMP formation” value at hCB1R (at micromolar concentrations) is ~ 60%. Moreover, the “potency relative to AEA, inhibition of forskolin-stimulated cAMP production” value on hCB1R is given as ~ 200 fold. Moreover, the IC50 on hCB1R (read-out: IC50, inhibition of forskolin-activated cAMP formation, Flp-In-293 cells overexpressing hCB1R, 5 μM forskolin, mean ± SEM, n = 3) turned out to be 27.1 ± 2.2 nM.

For the molecule `CCCCCCC(C)(C)c1ccc([C@@H]2C[C@H](O)CC[C@H]2CCCO)c(O)c1` [CP55,940, reference compound], the EC50 in [1] (mean ± SEM) was 1100 ± 200 nM. The specific binding entry in test [9] is “No specific”. Binding in test [15] was characterised by a dissociation constant (Kd) of 5.4 ± 0.8 nM.
